From ChEMBL document CHEMBL1132246, “Cross-linking and sequence-specific alkylation of DNA by aziridinylquinones. 3. Effects of alkyl substituents” (1999)

Key:
[1] = biological target: NAD(P)H dehydrogenase [quinone] 1 (Homo sapiens) (UniProt P15559); assay: Rate of reduction by human recombinant DTD; assay type: functional
Summary of the method: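 Human recombinant DTD (specific activity 653 µmol/min/mg protein) with quinone at 50 µM in 50 mM Tris-HCl, pH 7.4. Reduction was followed through the coupled reduction of 70 µM cytochrome c.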

[2] = Rate of reduction by human BE cell extract; assay type: functional
Summary of the method: (§1)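 Extract from 2 × 10⁷ BE cells in 2 mL PBS, sonicated and centrifuged to remove debris. Quinone at 100 µM in PBS with acetylated cytochrome c (100 µM) and NADPH (200 µM). Reduction was followed through cytochrome c reduction.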

[3] = test system: BE; assay: In vitro cytotoxicity against BE cell line; assay type: functional, Homo sapiens
Summary of the method: (§2)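 Continuous-exposure MTT assay at 600 cells/well. HT29 (colon) and H460 (large-cell lung) express high DTD; H596 (lung) and BE (colon) lack detectable DTD activity. Absorbance was read at 540 and 640 nm after 5 days, and growth inhibition was plotted against concentration. Triplicates at each concentration, on at least two occasions.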

[4] = test system: HT-29; assay: In vitro cytotoxicity against HT-29 cell line; assay type: functional, Homo sapiens; summary of the method: as §2
[5] = test system: NCI-H596; assay: In vitro cytotoxicity against H596 cell line; assay type: functional, Homo sapiens; summary of the method: as §2
[6] = test system: Nucleic Acid; assay: Ability to produce interstrand cross-links in the plasmid DNA at 10 uM concentration; assay type: functional
Summary of the method: (§3)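 Stocks were 10 mM in DMSO. DNA was ethanol-precipitated, denatured in 30% DMSO at 90 °C for 2 min and run on 0.8% agarose gels at 40 V for 16 h. Cross-linked versus single-stranded DNA was read by autoradiography.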

[7] = test system: Nucleic Acid; assay: Ability to produce interstrand cross-links in the plasmid DNA at 100 uM concentration; assay type: functional; summary of the method: as §3
[8] = test system: NCI-H460; assay: In vitro cytotoxicity against H460 cell line; assay type: functional, Homo sapiens; summary of the method: as §2
[9] = test system: BE; assay: Rate of reduction by human BE cell extract; Not Detected; assay type: functional, cell-based; summary of the method: as §1

Chain of NAD(P)H dehydrogenase [quinone] 1 (Homo sapiens) (P15559 whole entry): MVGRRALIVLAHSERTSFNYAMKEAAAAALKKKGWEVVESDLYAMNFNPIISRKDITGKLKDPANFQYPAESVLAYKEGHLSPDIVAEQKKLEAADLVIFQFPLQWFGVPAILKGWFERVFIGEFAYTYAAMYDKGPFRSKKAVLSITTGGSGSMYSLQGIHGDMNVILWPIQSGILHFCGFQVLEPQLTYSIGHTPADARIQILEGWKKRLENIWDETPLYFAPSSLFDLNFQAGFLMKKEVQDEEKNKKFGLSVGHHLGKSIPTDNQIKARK

Row | Compound | Rate of reduction [1] | Rate of reduction [2] | Cytotoxicity [3] | Cytotoxicity [4] | Cytotoxicity [5] | Activity [6] | Activity [7] | Cytotoxicity [8] | Rate of reduction [9]
1 | CCC1=C(N2CC2)C(=O)C(C)=C(N2CC2)C1=O | 12.5 µM/min/mg | 4 nM/min/mg | 84 nM | 3.9 nM | 98.5 nM | 69% | 100% | 1.6 nM | –
2 | CCCC1=C(N2CC2)C(=O)C(C)=C(N2CC2)C1=O | 7.9 µM/min/mg | 3.4 nM/min/mg | 67 nM | 5.5 nM | 228 nM | 58.4% | 100% | 3.3 nM | –
3 | CC1=C(N2CC2)C(=O)C(C(C)C)=C(N2CC2)C1=O | 2.7 µM/min/mg | 1.1 nM/min/mg | 1300 nM | 33 nM | 1230 nM | 28.1% | 87.8% | 3.6 nM | –
4 | CC(C)C1=C(N2CC2)C(=O)C(C(C)C)=C(N2CC2)C1=O | 0.22 µM/min/mg | – | 3130 nM | 2740 nM | 2620 nM | 0% | 0% | 170 nM | Not detected
5 | O=C1C=C(N2CC2)C(=O)C=C1N1CC1 | 35.6 µM/min/mg | 25.3 nM/min/mg | 10.2 nM | 5.1 nM | 12.9 nM | 100% | 100% | 4.6 nM | –
6 | CCCC1=C(N2CC2)C(=O)C(CCC)=C(N2CC2)C1=O | 1 µM/min/mg | 1.7 nM/min/mg | 590 nM | 58.2 nM | 1290 nM | 16.4% | 95.6% | 20.1 nM | –
7 | CC1=C(N2CC2)C(=O)C(C)=C(N2CC2)C1=O | 21 µM/min/mg | 9.2 nM/min/mg | 25.9 nM | 3.4 nM | 48.8 nM | 79.8% | 100% | 0.77 nM | –
8 | CCC1=C(N2CC2)C(=O)C(CC)=C(N2CC2)C1=O | 3 µM/min/mg | 2.3 nM/min/mg | 290 nM | 21.8 nM | 1160 nM | 60.9% | 100% | 4.1 nM | –
